Legend:
[1] = Selectivity index, CC50 for human HepG2 cells to IC50 for chloroquine-resistant/mefloquine-sensitive Plasmodium falciparum W2 ring stage forms; format: toxicity; conditions: read-out: Ratio CC50/IC50
Outline: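 HepG2 cytotoxicity: cells in RPMI 1640 with 5% FBS, trypsinized and plated. Compounds at 0.02% DMSO final, four serial-dilution concentrations, 24 h at 37 °C. MTT added for 90 min, formazan dissolved in DMSO, read at 570 nm. Duplicates. CC50 taken as the concentration killing 50% of cells. SI = CC50/IC50 against W2, with IC50 from the 48 h pLDH assay.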

[2] = Cytotoxicity against human HepG2 cells assessed as reduction in cell viability after 24 hrs by MTT assay; format: cell-based
Outline: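 HepG2 hepatoma cells kept at 37 °C, 5% CO2 in RPMI 1640 with 5% FBS, penicillin and streptomycin; trypsinized and plated in 96-well plates. Samples diluted in medium at 0.02% DMSO final, four serial concentrations; 24 h at 37 °C, then MTT (5 mg/ml in PBS) 90 min, formazan dissolved in DMSO, absorbance 570 nm. Duplicate; CC50 = concentration killing 50% of cells.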

Plasmodium falciparum = assay: Antimalarial activity against chloroquine-resistant/mefloquine-sensitive Plasmodium falciparum W2 ring stage forms infected in human erythrocytes assessed as reduction in parasite growth after 48 hrs by parasite LDH release assay; format: functional, organism-based; conditions: W2, 48 h
Outline: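 Sorbitol-synchronized ring-stage parasites in human erythrocytes (culture kept at 37 °C, candle jar, RPMI with hypoxanthine, HEPES, 10% human plasma) plated at 2% parasitemia, 1% hematocrit with drugs diluted from DMSO stock. Incubated 48 h, frozen -20 °C 24 h, thawed. Lysate given Malstat plus NBT/PES for 1 h at 37 °C in the dark, A570 read. Triplicates. IC50 from sigmoidal dose-response fit versus drug-free controls.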

With `CC(C)=CCC1=C(OCc2cn(-c3ccc(C#N)cc3)nn2)C(=O)c2ccccc2C1=O` the selectivity ratio [1] was 84.2, the CC50 at 24 h [2] was 707 µM and the IC50 (Plasmodium falciparum) was 8.4 µM.

Compound `CC(C)=CCC1=C(OCc2cn(-c3ccc(Cl)cc3)nn2)C(=O)c2ccccc2C1=O` has a selectivity ratio [1] of 118, a CC50 at 24 h [2] of 1150 µM and an IC50 (Plasmodium falciparum) of 9.8 µM.

Work on `CC(C)=CCC1=C(OCc2cn(C3CCNCC3)nn2)C(=O)c2ccccc2C1=O` yielded a selectivity ratio [1] of 124, a CC50 at 24 h [2] of 570 µM and an IC50 (Plasmodium falciparum) of 4.6 µM.

For `CC(C)=CCC1=C(OCc2cn(-c3ccnc4cc(Cl)ccc34)nn2)C(=O)c2ccccc2C1=O`, the selectivity ratio [1] was 129, the CC50 at 24 h [2] was 1940 µM and the IC50 (Plasmodium falciparum) was 15.1 µM.

With `COc1ccc(-n2cc(COC3=C(CC=C(C)C)C(=O)c4ccccc4C3=O)nn2)cc1` the selectivity ratio [1] was 14.1, the CC50 at 24 h [2] was 200 µM and the IC50 (Plasmodium falciparum) was 14.2 µM.

For `O=C1C(O)=C([C@H]2CC[C@H](c3ccc(Cl)cc3)CC2)C(=O)c2ccccc21` [ATOVAQUONE], the selectivity ratio [1] was > 328, the CC50 at 24 h [2] was > 40 µM and the IC50 (Plasmodium falciparum) was 0.00122 µM.

Work on `CCN(CC)CCCC(C)Nc1ccnc2cc(Cl)ccc12` (stereo unspecified) [CHLOROQUINE] yielded a CC50 at 24 h [2] of 393 µM.

In the case of `CC(C)=CCC1=C(OCc2cn(-c3ccccc3C)nn2)C(=O)c2ccccc2C1=O`, the selectivity ratio [1] is reported as 13.6, the CC50 at 24 h [2] is reported as 256 µM and the IC50 (Plasmodium falciparum) is reported as 18.8 to 19.4 µM.

`COc1ccc(-n2cc(COC3=C(CC=C(C)C)C(=O)c4ccccc4C3=O)nn2)c([N+](=O)[O-])c1` gave a selectivity ratio [1] of 64.8, a CC50 at 24 h [2] of 532 µM and an IC50 (Plasmodium falciparum) of 8.2 µM.

Compound `CC(C)=CCC1=C(OCc2cn(-c3cccc(F)c3)nn2)C(=O)c2ccccc2C1=O` has a selectivity ratio [1] of 31.5, a CC50 at 24 h [2] of 265 µM and an IC50 (Plasmodium falciparum) of 8.4 µM.

For `CC(C)=CCC1=C(OCc2cn(-c3ccc(S(N)(=O)=O)cc3)nn2)C(=O)c2ccccc2C1=O`, the selectivity ratio [1] was < 4.6, the CC50 at 24 h [2] was 483 µM and the IC50 (Plasmodium falciparum) was > 105 µM.

In the case of `CC(C)=CCC1=C(OCc2cn(C3CCN(C(=O)OC(C)(C)C)CC3)nn2)C(=O)c2ccccc2C1=O`, the selectivity ratio [1] is reported as 34, the CC50 at 24 h [2] is reported as 136 µM and the IC50 (Plasmodium falciparum) is reported as 4 µM.

Compound `CC(C)=CCC1=C(OCc2cn(Cc3ccccc3)nn2)C(=O)c2ccccc2C1=O` has a selectivity ratio [1] of 53, a CC50 at 24 h [2] of 414 µM and an IC50 (Plasmodium falciparum) of 7.8 µM.

Work on `C#CCOC1=C(CC=C(C)C)C(=O)c2ccccc2C1=O` yielded a selectivity ratio [1] of 113, a CC50 at 24 h [2] of 924 µM and an IC50 (Plasmodium falciparum) of 8.2 µM.

Compound `CC(C)=CCC1=C(OCc2cn(-c3ccc([N+](=O)[O-])cc3)nn2)C(=O)c2ccccc2C1=O` has a selectivity ratio [1] of 46.1, a CC50 at 24 h [2] of 540 µM and an IC50 (Plasmodium falciparum) of 11.7 µM.

`CC(C)=CCC1=C(OCc2cn(-c3ccccc3)nn2)C(=O)c2ccccc2C1=O` gave a selectivity ratio [1] of 5.2, a CC50 at 24 h [2] of 100 µM and an IC50 (Plasmodium falciparum) of 19.1 µM.

Work on `CC(C)=CCC1=C(OCc2cn(-c3cccnc3)nn2)C(=O)c2ccccc2C1=O` yielded a selectivity ratio [1] of 198, a CC50 at 24 h [2] of 1030 µM and an IC50 (Plasmodium falciparum) of 5.2 µM.

Work on `CC(C)=CCC1=C(OCc2cn(C3C[C@@H](CO)O[C@H]3n3cc(C)c(=O)[nH]c3=O)nn2)C(=O)c2ccccc2C1=O` (stereo partly specified) yielded a selectivity ratio [1] of 4.5, a CC50 at 24 h [2] of 60.7 µM and an IC50 (Plasmodium falciparum) of 13.6 µM.

`COc1cc([N+](=O)[O-])ccc1-n1cc(COC2=C(CC=C(C)C)C(=O)c3ccccc3C2=O)nn1` showed a selectivity ratio [1] of 171, a CC50 at 24 h [2] of 701 µM and an IC50 (Plasmodium falciparum) of 4.1 µM.

With `CC(C)=CCC1=C(O)C(=O)c2ccccc2C1=O` [LAPACHOL] the selectivity ratio [1] was > 33.4, the CC50 at 24 h [2] was > 4130 µM and the IC50 (Plasmodium falciparum) was 124 µM.

Compound `CC(C)=CCC1=C(OCc2cn(Cc3ccccn3)nn2)C(=O)c2ccccc2C1=O` has a selectivity ratio [1] of 75.6, a CC50 at 24 h [2] of 658 µM and an IC50 (Plasmodium falciparum) of 8.7 µM.

Source: ChEMBL document CHEMBL4251640, “Antimalarial naphthoquinones. Synthesis via click chemistry, in vitro activity, docking to PfDHODH and SAR of lapachol-based compounds” (Eur J Med Chem, 2018)
